Rows were chosen to be rich in hits. Some 5.9% of all compounds tested hit in one or more screens of this group.
Phagocyt inh = blocks phagocytosis by macrophages; J774A.1 macrophage IgG-bead phagocytosis, imaging; inhibition, % at 5 µM; 110,000 compounds, 0.07% hits; AID 1029;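 active = inhibition above the mean of the plate negative controls plus 5 SD, cut at about 13% in these data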;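 note: phagocytic index as fraction of beads internalized from green versus red external bead signal; plate controls were DMSO negative control for no effect and cytochalasin-D positive control for full effect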
Measles CPE = protection of cells from measles virus; Measles virus-infected cells, CPE protection, absorbance; protection (pct of control), % at 4 µM; 140,000 compounds, 1.5% hits; in the data active = protection mostly above about 24%, no sharp cut-off; inactive = mostly below about 26%
Pyk2 oligo antag = blocks oligomerization of human Pyk2 in cells; z-score (the deposit names both 25 µM and 10 µM); Q14289; 99,000 compounds, 0.83% hits; Q293 cells, Pyk2 FERM NanoBiT luminescence; stronger effect = lower value; AID 1347419;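 active = Z-score of -3 or lower, scaled per plate to the spread of control and sample wells; inactive = z-score above -3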;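 note: negative z-score means lost luminescence so less FERM oligomerization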
Rev-RRE block = inhibitors of HIV-1 Rev-RRE RNA interaction. Rev peptide-RRE RNA binding, FRET. inhibition, % at 8 µM. 97,000 compounds, 0.79% hits. AID 704;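 active = inhibition above the screen-wide mean plus 3 SD, cut at about 35% in these data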;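 note: 0% = median DMSO wells and 100% = median Neomycin B control wells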
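assay system = Cy5-tagged RRE RNA duplex with fluorescein-tagged Rev peptide | incubation = 5 + 15 min at 25 °C | also added = labelled Rev peptide | measure = % inhibition of FRET ratio versus controls | benchmarks = DMSO wells as 0% and neomycin B wells as 100% inhibition | measured by = FRET fluorescence readout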
hDAT+cocaine = human DAT dopamine uptake with cocaine, either direction. 110,000 compounds, 1.3% hits. LLC-PK1 hDAT cells, [14C]-dopamine uptake with cocaine IC80; actives deviate in either direction. B-score at 10 µM;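 active = Z score or B-score, a plate-position-corrected score, falls beyond the plate's 99.7% confidence bounds, in either direction; inactive = both scores lie inside the 99.7% bounds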;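 note: scored against the spread of the other compound wells on the same plate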
Cav32 inh = human Cav3.2 channel inhibition, primary screen. 100,000 compounds, 4% hits. B-score at 10 µM. O95180. Cav3.2-expressing cells, Fluo-4 calcium fluorescence FDSS; stronger effect = lower value;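 active = single-dose well whose peak fluorescence ratio is a statistical outlier from its plate by either plate-standardised score or position-corrected B-score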
Target sequence (O95180 whole entry, looked up): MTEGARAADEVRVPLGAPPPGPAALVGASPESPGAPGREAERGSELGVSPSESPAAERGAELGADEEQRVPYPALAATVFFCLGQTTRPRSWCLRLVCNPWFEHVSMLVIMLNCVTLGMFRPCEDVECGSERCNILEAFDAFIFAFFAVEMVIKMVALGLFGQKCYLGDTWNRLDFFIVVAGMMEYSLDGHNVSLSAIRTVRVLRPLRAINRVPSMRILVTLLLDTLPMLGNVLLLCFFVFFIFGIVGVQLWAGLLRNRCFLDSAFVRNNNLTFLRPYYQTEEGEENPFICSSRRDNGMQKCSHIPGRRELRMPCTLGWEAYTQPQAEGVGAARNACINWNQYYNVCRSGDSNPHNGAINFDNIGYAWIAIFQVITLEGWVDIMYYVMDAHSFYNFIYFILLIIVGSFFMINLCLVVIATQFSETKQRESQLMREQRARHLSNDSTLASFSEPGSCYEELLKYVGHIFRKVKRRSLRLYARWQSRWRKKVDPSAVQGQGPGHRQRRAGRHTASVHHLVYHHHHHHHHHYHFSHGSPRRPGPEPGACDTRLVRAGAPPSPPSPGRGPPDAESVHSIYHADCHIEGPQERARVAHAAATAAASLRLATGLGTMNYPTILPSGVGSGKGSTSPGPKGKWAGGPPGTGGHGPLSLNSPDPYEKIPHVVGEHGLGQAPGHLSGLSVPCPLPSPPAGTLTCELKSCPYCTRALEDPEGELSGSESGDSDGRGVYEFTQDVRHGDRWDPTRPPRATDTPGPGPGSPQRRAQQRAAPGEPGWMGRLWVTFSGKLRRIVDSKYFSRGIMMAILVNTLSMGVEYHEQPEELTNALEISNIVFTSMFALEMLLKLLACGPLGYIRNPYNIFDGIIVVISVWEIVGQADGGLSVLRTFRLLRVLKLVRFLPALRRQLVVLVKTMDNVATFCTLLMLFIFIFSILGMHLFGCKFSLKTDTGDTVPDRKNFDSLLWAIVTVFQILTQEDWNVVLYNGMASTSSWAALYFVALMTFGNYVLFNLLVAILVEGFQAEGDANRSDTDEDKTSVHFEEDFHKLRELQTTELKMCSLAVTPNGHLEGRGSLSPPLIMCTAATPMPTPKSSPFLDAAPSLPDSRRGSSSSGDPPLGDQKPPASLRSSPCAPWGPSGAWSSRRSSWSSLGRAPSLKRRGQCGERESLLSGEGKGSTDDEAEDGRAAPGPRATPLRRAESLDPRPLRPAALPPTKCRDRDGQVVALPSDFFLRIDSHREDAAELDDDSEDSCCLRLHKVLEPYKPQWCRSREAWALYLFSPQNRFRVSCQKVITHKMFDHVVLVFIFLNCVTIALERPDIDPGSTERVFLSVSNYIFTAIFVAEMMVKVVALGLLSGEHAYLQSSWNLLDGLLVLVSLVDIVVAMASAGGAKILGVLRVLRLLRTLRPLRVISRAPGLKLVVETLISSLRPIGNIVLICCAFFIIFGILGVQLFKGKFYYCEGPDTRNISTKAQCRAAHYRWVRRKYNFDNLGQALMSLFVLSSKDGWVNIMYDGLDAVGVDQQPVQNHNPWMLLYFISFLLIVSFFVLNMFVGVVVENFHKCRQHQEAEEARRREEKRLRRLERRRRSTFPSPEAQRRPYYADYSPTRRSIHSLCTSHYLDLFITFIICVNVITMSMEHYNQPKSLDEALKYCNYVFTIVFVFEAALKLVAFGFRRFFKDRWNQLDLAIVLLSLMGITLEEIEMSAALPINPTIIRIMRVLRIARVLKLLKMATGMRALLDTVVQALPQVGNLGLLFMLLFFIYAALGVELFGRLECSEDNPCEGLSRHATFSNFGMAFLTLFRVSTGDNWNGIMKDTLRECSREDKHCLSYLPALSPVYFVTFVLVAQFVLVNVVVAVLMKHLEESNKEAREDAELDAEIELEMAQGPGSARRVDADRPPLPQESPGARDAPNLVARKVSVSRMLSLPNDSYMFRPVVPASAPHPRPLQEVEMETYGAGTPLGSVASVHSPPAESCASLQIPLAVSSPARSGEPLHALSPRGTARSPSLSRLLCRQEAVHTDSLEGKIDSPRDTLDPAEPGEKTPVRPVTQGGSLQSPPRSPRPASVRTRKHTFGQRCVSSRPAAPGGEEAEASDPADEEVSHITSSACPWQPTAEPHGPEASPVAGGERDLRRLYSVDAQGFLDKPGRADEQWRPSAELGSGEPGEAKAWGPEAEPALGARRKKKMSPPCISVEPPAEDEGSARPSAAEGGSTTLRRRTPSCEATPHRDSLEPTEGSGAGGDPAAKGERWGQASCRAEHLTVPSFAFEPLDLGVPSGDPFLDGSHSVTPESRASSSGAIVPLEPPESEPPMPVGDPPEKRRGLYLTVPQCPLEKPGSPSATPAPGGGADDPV
An asterisk follows results filed as active; nt = no result shown; [ ] = another dose, or the depositor's remark.

SMILES | Phagocyt inh | Measles CPE | Pyk2 oligo antag | Rev-RRE block | hDAT+cocaine | Cav32 inh
CCOC(=O)CSc1nnc(-c2ccco2)n1-c1ccccc1 | -1 | 23 | 0.95 | 4 | -0.47 | 0.04
Cc1oc2c(c1C(=O)c1ccccc1)C(=O)C(=O)c1ccccc1-2 | nt | -1 | -2.2 | 4 | -2.3 | -5.1
O=[N+]([O-])c1ccc(N2N=C(c3ccco3)CC2c2ccccc2)cc1 (configuration not stated) | -6 | 4 | -0.14 | 76*[fluorescence artefact?] | -0.32 | -5*
O=C1CN(C(=O)c2ccc(Br)o2)C(c2ccc(F)cc2)c2cc(Cl)ccc2N1 (configuration not stated) | nt | 18 | -2.2 | 6 | -0.66 | -6.8*
N#CC(c1ccccc1)N(CCCCl)C(=O)c1ccc(Br)cc1 (configuration not stated) | nt | 5 | nt | nt | nt | nt
Clc1ccc(CN(CC2CCCO2)C(c2cccs2)c2nnnn2C2CCCC2)cc1 (configuration not stated) | nt | 8 | -0.71 | 2 | 0.4 | -8.1*
CCN1CCN(c2ccc(NC(=O)CCc3c(C)nc4c(-c5ccccc5)c(C)nn4c3C)cc2)CC1 | 0 | 4 | nt | 5 | 2.5* | 0.67
CC(C)[C@H](NC(=O)c1ccccc1)C(=O)OCC(=O)c1ccc2c(c1)NC(=O)CO2 | 1 | 19 | 0.33 | 2 | 0.027 | 0.17
O=C(CN1C(=O)CCC1=O)Nc1ccc2c3c(cccc13)CC2 | 0 | 7 | -0.06 | 3 | -1.4 | -0.93
COC(=O)Cn1c(=NC(=O)CSC(C)=O)sc2ccccc21 | 4 | 8 | nt | nt | -2 | -6.2*
Cc1nn(Cc2ccccc2Cl)c(C)c1NC(=O)NC12CC3CC(CC(C3)C1)C2 | nt | 4 | -2.9 | -3 | 0.41 | -7.6*
Cc1ccc(-n2nc(CN3CCOCC3)c(-c3ccccc3)c2N)c(C)c1 | -9 | 6 | nt | nt | nt | nt
O=C(Nc1ccccc1-c1ccccc1)c1ccc(Br)o1 | nt | 7 | -0.91 | 9 | 0.77 | -3.9*
CCN(CC)CCOC(=O)c1ccc(NC(=O)C(C)NC(=O)C23CC4CC(CC(C4)C2)C3)cc1 (configuration not stated) | 2 | 21 | 0.62 | nt | nt | nt
Cc1cc(Nc2cccc(Cl)c2)n2ncnc2n1 | nt | 29* | nt | nt | nt | nt
CCOc1ccc(-n2c(C)nc3c(cnn3-c3ccc(Cl)cc3)c2=O)cc1 | -1 | 1 | 1.4 | 3 | -0.51 | -2.2
CC1CCCN(c2nc3c(c(=O)n(C)c(=O)n3C)n2CCSc2nc3ccccc3s2)C1 (configuration not stated) | 0 | 11 | -1.3 | -3 | 1.8 | -6.9*
Cc1ccc(C)c(Cn2c(CO)nc3ccccc32)c1 | -1 | 11 | 1 | 2 | 0.06 | -6.4*
COc1ccccc1NC(=O)N(Cc1ccco1)Cc1cc2cc(C)cc(C)c2[nH]c1=O | 0 | 25 | -0.65 | 0 | 2.2 | -5.1*
CCCCNS(=O)(=O)c1ccc(NC(=O)c2c(-c3ccccc3Cl)noc2C)cc1 | 0 | 5 | -0.52 | 13 | -0.59 | -5.7*
CCCCn1nc(C(=O)Oc2ccc3c(C)cc(=O)oc3c2)c2ccccc2c1=O | 2 | 9 | nt | nt | nt | nt
COc1ccccc1NC(=O)N(Cc1ccc2c(c1)OCO2)Cc1nc2ccccc2c(=O)[nH]1 | -2 | 2 | -4* | 15 | 0.53 | 0.59
Cc1oc(-c2cccc(Cl)c2)nc1CN1CCCC(C(=O)NCc2ccco2)C1 (configuration not stated) | nt | 5 | -0.4 | 3 | 0.47 | -1.5
COc1cccc(NC(=O)CCc2nc(-c3ccccc3F)no2)c1 | -2 | 3 | 1.3 | 5 | -1.4 | -0.22
O=C(c1ccc2ccccc2c1)N1CCN(c2ccc([N+](=O)[O-])c(N3CCOCC3)c2)CC1 | -1 | 4 | -0.24 | -1 | 2 | -0.35
SMILES | Phagocyt inh | Measles CPE | Pyk2 oligo antag | Rev-RRE block | hDAT+cocaine | Cav32 inh
CCc1cccc2c(C(=O)COC(=O)c3ccc(O)cc3)c[nH]c12 | -5 | 13 | nt | nt | nt | nt
N#C/C(=C/c1ccc(N2CCCCCC2)o1)c1ccc(F)cc1 | nt | 5 | 0.41 | 73* | 0.57 | -6.1*
CN1C[C@@H]2C(c3ccc(Cl)nc3)C3(c4ccccc4)CC2(C3)[C@H]1c1ccccc1 (some centres not stated) | nt | nt | nt | nt | 1.4 | -0.89
CSc1nsc(/C=C/Nc2ccc(Cl)cc2)c1C#N | nt | 6 | 0.89 | 42* | 2.6* | -0.42
COc1ccccc1/C=C1\SC(=S)N(Nc2nc(C)cc(C)n2)C1=O | nt | 3 | -3.8* | 5 | 0.5 | 0.45
CCOC(=O)C1=C(C)N(CCCC(=O)O)C(=O)NC1c1ccccc1OC(=O)c1cccs1 (configuration not stated) | nt | nt | nt | nt | -0.39 | 0.33
Cc1ccsc1C1NC(=O)c2c(sc3c2CCN(C)C3)N1 (configuration not stated) | -1 | 0 | nt | 100*[fluorescence artefact?] | 0.0024 | -0.096
Nc1nc(CSCCO)nc(Nc2ccccc2)n1 | -2 | 32* | 0.22 | 8 | 0.26 | -0.27
CC1(C)Cc2c(cnn2-c2ccccc2)C(=O)/C1=N\NC(=O)c1ccccc1O | -2 | 10 | -0.22 | 0 | -0.66 | -1.8
CCc1ccc(NC(=O)CSc2nnc(Cc3cccn3C)n2-c2ccc(OC)cc2)cc1 | 0 | 1 | nt | -8 | 2.2 | -5.4*
CC(C)(C)SCCNC(=O)Nc1ccccc1 | 1 | 35* | nt | nt | nt | nt
CC1C/C(=N\NC(=S)NCc2ccccc2)CC(C)(C)C1 (configuration not stated) | 1 | 14 | -0.21 | 1 | -0.86 | -4.4*
COc1ccc(CNc2nc(NCc3ccc(OC)c(OC)c3)n(C(=O)c3cccs3)n2)cc1OC | -1 | 10 | -3.4* | -4 | -0.44 | -0.13
CCCCN1CNC(=S)N(Cc2ccccc2)C1 | -9 | 7 | 1.8 | nt | nt | nt
O=C(CN1C2CCCC1CC(NC(=O)c1ccco1)C2)Nc1ccccc1 (configuration not stated) | nt | 5 | 0.23 | 1 | 0.84 | 2
O=[N+]([O-])c1ccc2nccn2c1 | 0 | 11 | 1.3 | 11 | -0.92 | 1.1
Cn1c(=O)c2ncn(CC(=O)Nc3ccc4c5c(cccc35)CC4)c2n(C)c1=O | -1 | 4 | -0.16 | 46* | 0.23 | -0.82
CCC1CCCCN1S(=O)(=O)c1ccc(C(=O)Nc2nnc(-c3cccs3)o2)cc1 (configuration not stated) | nt | 5 | -2.9 | 13 | -0.22 | -8.5*
O=C(CSc1nnc(Cc2cccs2)n1Cc1ccco1)Nc1ccc(Cl)cc1Cl | -2 | 14 | -0.33 | 6 | 0.65 | nt
COc1ccc(C2C(CC(=O)O)=C(O)C(=O)N2c2ccccc2)cc1 (configuration not stated) | 1 | 3 | -0.15 | 3 | 0.68 | 0.081
CCOC(=O)C1=NN(c2ccc(F)cc2)C2=NC(C)=C(C(=O)OC)C(c3cccs3)N12 (configuration not stated) | nt | nt | 0.32 | 5 | -0.063 | 0.006
Cc1cccnc1Nc1nc(-c2ccc(O)cc2)cs1 | nt | 2 | 0.25 | 7 | 4.6* | -0.42
CCOC(=O)N1CCC(NC(=O)C2CCN(S(=O)(=O)c3cccs3)CC2)CC1 | 44* | 4 | 0.92 | 4 | -0.054 | 1
CC(=O)C(=Nc1ccc(Cl)cc1Cl)NNc1cccc(Cl)c1 | 0 | 2 | -0.88 | 8 | -1.5 | -1
O=CN1CCN(C(=O)c2ccc([N+](=O)[O-])cc2)CC1 | -9 | 2 | nt | nt | nt | nt

Screening results: PubChem BioAssay, several laboratories
